ChEMBL document CHEMBL3868583, “6-Aryl substituted 4-(4-cyanomethyl) phenylamino quinazolines as a new class of isoform-selective PI3K-alpha inhibitors” (Eur J Med Chem, 2016)

Assays:
PC-3 [1] = assay: Induction of cell cycle arrest in human PC3 cells assessed as accumulation at S phase at 10 uM after 24 hrs by propidium iodide-staining based FACS analysis (reference value: 44 %); assay type: functional
Outline: (§1)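 MCF-7 or PC-3 cells treated at indicated concentrations for 24 h, pelleted, PBS-washed, fixed in ice-cold 70% ethanol overnight at 4 °C. RNase 0.2 mg/mL 1 h at 37 °C, propidium iodide 10 µg/mL 30 min dark. 10,000 events (FL2-A vs FL2-W) by flow cytometry; fractions in apoptosis/sub-G1, G1, S, G2-M.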

PC-3 [2] = assay: Induction of cell cycle arrest in human PC3 cells assessed as accumulation at G2 phase at 30 uM after 24 hrs by propidium iodide-staining based FACS analysis (reference value: 17 %); assay type: functional; outline: as §1
[3] = molecular target: Phosphatidylinositol 4,5-bisphosphate 3-kinase catalytic subunit alpha isoform (Homo sapiens, UniProt P42336); assay: Inhibition of PI3Kalpha in human PC3 cells assessed as suppression of akt phosphorylation at Ser-473 residue at 30 uM Western blot analysis; assay type: cell-based; conditions: PC-3
Chain of Phosphatidylinositol 4,5-bisphosphate 3-kinase catalytic subunit alpha isoform (P42336 whole entry, canonical isoform): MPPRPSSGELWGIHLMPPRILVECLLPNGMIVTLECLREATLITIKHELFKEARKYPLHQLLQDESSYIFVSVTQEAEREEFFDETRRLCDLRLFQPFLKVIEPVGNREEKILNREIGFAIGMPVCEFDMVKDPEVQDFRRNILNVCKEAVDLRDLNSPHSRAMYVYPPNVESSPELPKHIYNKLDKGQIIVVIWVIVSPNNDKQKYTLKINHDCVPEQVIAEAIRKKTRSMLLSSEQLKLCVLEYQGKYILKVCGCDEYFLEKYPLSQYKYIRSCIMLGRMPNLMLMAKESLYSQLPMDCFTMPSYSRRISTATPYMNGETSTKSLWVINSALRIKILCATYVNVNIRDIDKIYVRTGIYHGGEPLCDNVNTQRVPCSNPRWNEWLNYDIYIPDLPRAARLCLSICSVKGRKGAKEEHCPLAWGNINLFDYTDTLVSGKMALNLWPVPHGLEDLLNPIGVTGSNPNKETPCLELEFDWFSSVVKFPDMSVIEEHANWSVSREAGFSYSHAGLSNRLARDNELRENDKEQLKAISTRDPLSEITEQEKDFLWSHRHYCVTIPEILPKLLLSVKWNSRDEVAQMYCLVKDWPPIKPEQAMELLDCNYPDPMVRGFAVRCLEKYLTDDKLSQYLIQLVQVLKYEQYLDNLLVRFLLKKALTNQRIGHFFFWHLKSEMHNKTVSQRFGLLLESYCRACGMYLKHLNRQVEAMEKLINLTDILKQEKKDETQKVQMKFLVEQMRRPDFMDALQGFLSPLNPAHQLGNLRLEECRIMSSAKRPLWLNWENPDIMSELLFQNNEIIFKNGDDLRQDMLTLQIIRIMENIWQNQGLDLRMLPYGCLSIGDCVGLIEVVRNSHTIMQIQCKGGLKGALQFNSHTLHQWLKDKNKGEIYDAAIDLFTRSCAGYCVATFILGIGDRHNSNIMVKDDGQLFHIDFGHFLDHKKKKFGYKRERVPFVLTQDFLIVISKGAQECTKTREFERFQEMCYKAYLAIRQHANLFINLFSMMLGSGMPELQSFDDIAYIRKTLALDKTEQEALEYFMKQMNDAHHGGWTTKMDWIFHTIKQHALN

PC-3 [4] = assay: Induction of cell cycle arrest in human PC3 cells assessed as accumulation at G2 phase at 20 uM after 24 hrs by propidium iodide-staining based FACS analysis (reference value: 17 %); assay type: functional; outline: as §1
PC-3 [5] = assay: Induction of apoptosis in human PC3 cells assessed as loss of mitochondrial membrane potential at 20 uM after 24 hrs by rhodamine-123-staining based FACS analysis (reference value: 5 % ); assay type: functional
Outline: (§2)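 Cells (MCF-7 or PC-3) exposed to indicated concentrations for 24 h; rhodamine-123 (5 µM) added 1 h before end. Cells collected, PBS-washed; fluorescence of 10,000 events read in FL-1 by flow cytometry, loss of mitochondrial potential scored as decreased intensity.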

Mus musculus [6] = assay: Toxicity in Swiss mouse implanted with Swiss mouse EAC cells assessed as body weight at 70 mg/kg, ip administered for 1 to 9 days measured on day 9 (reference value: 27.7 g); assay type: organism-based, Ehrlich; conditions: in vivo
[7] = Downregulation of PI3Kgamma expression in human PC3 cells at 30 uM by Western blot analysis; assay type: functional, cell-based; conditions: PC-3
Outline: (§3)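 MCF-7 or PC-3 cells (2 × 10^6) treated with compound, lysed (1 × 10^6 cells) in cold NP-40 buffer with protease inhibitors 30 min on ice, 12,000 g 10 min 4 °C. 50 µg protein per lane on SDS-PAGE, PVDF transfer, 5% milk block, primary antibody 2 h, HRP secondary 1 h, ECL on film; β-actin internal control.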

[8] = molecular target: Phosphatidylinositol 4,5-bisphosphate 3-kinase catalytic subunit beta isoform (Homo sapiens, UniProt P42338); assay: Inhibition of PI3Kbeta (unknown origin) using diC8 PIP2 as substrate up to 20 uM after 60 mins by ADP-glo assay
Chain of Phosphatidylinositol 4,5-bisphosphate 3-kinase catalytic subunit beta isoform (P42338 whole entry, looked up, canonical isoform): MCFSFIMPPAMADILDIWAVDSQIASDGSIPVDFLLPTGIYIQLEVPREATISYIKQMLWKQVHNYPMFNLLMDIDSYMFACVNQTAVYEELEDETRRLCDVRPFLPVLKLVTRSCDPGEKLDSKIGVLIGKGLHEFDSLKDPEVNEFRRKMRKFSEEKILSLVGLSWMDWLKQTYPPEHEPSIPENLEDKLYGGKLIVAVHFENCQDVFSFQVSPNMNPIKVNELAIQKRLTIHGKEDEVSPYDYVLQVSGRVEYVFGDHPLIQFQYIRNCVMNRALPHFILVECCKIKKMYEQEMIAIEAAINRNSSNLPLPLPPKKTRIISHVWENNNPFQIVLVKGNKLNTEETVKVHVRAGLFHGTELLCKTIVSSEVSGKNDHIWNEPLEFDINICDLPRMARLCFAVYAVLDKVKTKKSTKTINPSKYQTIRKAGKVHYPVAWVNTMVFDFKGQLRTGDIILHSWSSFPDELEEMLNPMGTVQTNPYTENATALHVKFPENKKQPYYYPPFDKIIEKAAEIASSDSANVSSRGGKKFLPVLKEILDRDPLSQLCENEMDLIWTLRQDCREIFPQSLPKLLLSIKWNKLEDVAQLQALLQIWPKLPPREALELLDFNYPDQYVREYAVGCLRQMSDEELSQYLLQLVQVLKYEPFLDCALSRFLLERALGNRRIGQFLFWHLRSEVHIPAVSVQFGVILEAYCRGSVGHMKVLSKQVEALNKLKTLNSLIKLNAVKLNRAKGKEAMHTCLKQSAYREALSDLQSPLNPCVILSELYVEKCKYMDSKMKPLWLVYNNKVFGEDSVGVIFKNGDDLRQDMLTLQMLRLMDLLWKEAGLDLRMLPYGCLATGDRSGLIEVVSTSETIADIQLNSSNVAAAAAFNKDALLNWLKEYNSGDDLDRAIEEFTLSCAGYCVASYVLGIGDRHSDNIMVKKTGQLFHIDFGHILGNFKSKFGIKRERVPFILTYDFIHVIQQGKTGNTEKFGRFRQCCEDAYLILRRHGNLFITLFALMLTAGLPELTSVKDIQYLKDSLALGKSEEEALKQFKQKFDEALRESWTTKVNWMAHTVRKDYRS

[9] = Cytotoxicity against human PC3 cells assessed as cell growth inhibition after 6 hrs by MTT assay; assay type: functional; conditions: PC-3, 6 h
PC-3 [10] = assay: Induction of cell cycle arrest in human PC3 cells assessed as apoptotic cells at 10 uM after 24 hrs by propidium iodide-staining based FACS analysis (reference value: 2 %); assay type: functional
Outline: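 PC-3 cells exposed 24 h at indicated concentrations, pelleted, fixed overnight in ice-cold 70% ethanol at 4 °C, RNase 0.2 mg/mL at 37 °C 1 h, propidium iodide 10 µg/mL 30 min in dark; 10,000 events acquired (FL2-A vs FL2-W); DNA histograms modelled for apoptotic (sub-G1), G1, S and G2-M fractions.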

MCF7 [11] = assay: Induction of cell cycle arrest in human MCF7 cells assessed as accumulation at G1 phase at 30 uM after 24 hrs by propidium iodide-staining based FACS analysis (reference value: 50 %); assay type: functional; outline: as §1
[12] = Anticancer activity against Swiss mouse EAT cells implanted in Swiss mouse assessed as tumor growth inhibition at 25 mg/kg, ip administered for 1 to 9 days measured on day 13 relative to control; assay type: functional; conditions: read-out: TGI
Outline: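 Solid tumor: 1 × 10^7 EAC cells (harvested from 8-10 day ascitic Swiss mice) injected intramuscularly into right thigh of male Swiss mice, day 0; randomized next day (n=7 treated, 10 control). Dosing i.p. days 1-9; saline 0.2 ml control, 5-FU 22 mg/kg reference.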

MCF7 [13] = assay: Induction of cell cycle arrest in human MCF7 cells assessed as accumulation at S phase at 20 uM after 24 hrs by propidium iodide-staining based FACS analysis (reference value: 30 %); assay type: functional; outline: as §1
Mus musculus [14] = assay: Toxicity in Swiss mouse implanted with Swiss mouse EAT cells assessed as body weight at 15 mg/kg, ip administered for 1 to 9 days measured on day 1 (reference value: 21.6 g); assay type: organism-based; conditions: in vivo
[15] = Downregulation of PI3Kalpha expression in human MCF7 cells at 30 uM by Western blot analysis; assay type: functional, cell-based; outline: as §3
Mus musculus [16] = assay: Toxicity in Swiss mouse implanted with Swiss mouse EAT cells assessed as body weight at 25 mg/kg, ip administered for 1 to 9 days measured on day 13 (reference value: 24.1 g); assay type: organism-based; conditions: in vivo
MCF7 [17] = assay: Induction of cell cycle arrest in human MCF7 cells assessed as apoptotic cells at 20 uM after 24 hrs by propidium iodide-staining based FACS analysis (reference value: 8 %); assay type: functional; outline: as §1
Mus musculus [18] = assay: Toxicity in Swiss mouse implanted with Swiss mouse EAC cells assessed as body weight at 25 mg/kg, ip administered for 1 to 9 days measured on day 9 (reference value: 27.7 g); assay type: organism-based, Ehrlich; conditions: in vivo
MCF7 [19] = assay: Induction of cell cycle arrest in human MCF7 cells assessed as accumulation at G2 phase at 10 uM after 24 hrs by propidium iodide-staining based FACS analysis (reference value: 20 %); assay type: functional; outline: as §1
[20] = Downregulation of PI3Kdelta expression in human MCF7 cells at 30 uM by Western blot analysis; assay type: functional, cell-based; outline: as §3
MCF7 [21] = assay: Induction of cell cycle arrest in human MCF7 cells assessed as accumulation at G1 phase at 10 uM after 24 hrs by propidium iodide-staining based FACS analysis (reference value: 50 %); assay type: functional; outline: as §1
MCF7 [22] = assay: Induction of apoptosis in human MCF7 cells assessed as loss of mitochondrial membrane potential at 10 uM after 24 hrs by rhodamine-123-staining based FACS analysis (reference value: 7 % ); assay type: functional; outline: as §2
Mus musculus [23] = assay: Toxicity in Swiss mouse implanted with Swiss mouse EAT cells assessed as body weight at 15 mg/kg, ip administered for 1 to 9 days measured on day 5 (reference value: 22.6 g); assay type: organism-based; conditions: in vivo
MCF7 [24] = assay: Induction of cell cycle arrest in human MCF7 cells assessed as accumulation at G2 phase at 30 uM after 24 hrs by propidium iodide-staining based FACS analysis (reference value: 20 %); assay type: functional; outline: as §1
MCF7 [25] = assay: Induction of cell cycle arrest in human MCF7 cells assessed as apoptotic cells at 30 uM after 24 hrs by propidium iodide-staining based FACS analysis (reference value: 8 %); assay type: functional; outline: as §1
Mus musculus [26] = assay: Toxicity in Swiss mouse implanted with Swiss mouse EAT cells assessed as body weight at 25 mg/kg, ip administered for 1 to 9 days measured on day 1 (reference value: 21.6 g); assay type: organism-based; conditions: in vivo
Mus musculus [27] = assay: Toxicity in Swiss mouse implanted with Swiss mouse EAT cells assessed as body weight at 15 mg/kg, ip administered for 1 to 9 days measured on day 9 (reference value: 22.8 g); assay type: organism-based; conditions: in vivo

N#CCc1ccc(Nc2ncnc3ccc(-c4cncc5ccccc45)cc23)cc1
Activity (PC-3 [1]): 56%
Activity (PC-3 [2]): 12%
inhibition [3]: 50%
Activity (PC-3 [4]): 9%
Activity (PC-3 [5]): 14%
Activity (Mus musculus [6]): 23.71 g
Activity [7]: 20%
inhibition [8]: 0%
GI50 [9]: 567 µM
Activity (PC-3 [10]): 4%

N#CCc1ccc(Nc2ncnc3ccc(-c4ccc5[nH]ccc5c4)cc23)cc1
Activity (MCF7 [11]): 44%
inhibition in vivo at 25 mg/kg [12]: 36.5%
Activity (MCF7 [13]): 42%
Activity (Mus musculus [14]): 19.85 g
Activity [15]: 44%
Activity (Mus musculus [16]): 21.81 g
Activity (MCF7 [17]): 12%
Activity (Mus musculus [18]): 22.57 g
Activity (MCF7 [19]): 1%
Activity [20]: 30%
Activity (MCF7 [21]): 59%
Activity (MCF7 [22]): 12%
Activity (Mus musculus [23]): 20 g
Activity (MCF7 [24]): 4%
Activity (MCF7 [25]): 37%
Activity (Mus musculus [26]): 20.14 g
Activity (Mus musculus [27]): 20.71 g
